# Test results reported in ChEMBL document CHEMBL1154044, “5-Nitro-2-furyl derivative actives against Trypanosoma cruzi: preliminary in vivo studies” (Eur J Med Chem, 2009).
# Calls of active or inactive are those of the source. No cut-off for these calls is given here.
# Assays:
# Mus musculus [1] = test: Toxicity in CD1 mouse heart at 300 mg/kg, ip after 3 days by histological study; format: organism-based; design: dose 300 mg/kg, route intraperitoneal; conditions: in vivo, 72 h
# Method in brief: (§1)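 Healthy female CD1 mice (20–22 g), 5–7 per group, given a single oral (intragastric) or i.p. dose in saline:Tween 80 (4:1) vehicle. Sacrificed on day 3 after ether anaesthesia. Organs fixed in 10% aqueous formalin for histology. Scored against untreated animals from no change to +++ (many changes).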
# Mus musculus [2] = test: Toxicity in CD1 mouse intestine at 300 mg/kg, ip after 3 days by histological study; format: organism-based; design: dose 300 mg/kg, route intraperitoneal; conditions: in vivo, 72 h; method in brief: as §1
# Mus musculus [3] = test: Toxicity in CD1 mouse assessed as decrease in weight respect to day zero at 300 mg/kg, po after 3 days; format: organism-based; design: dose 300 mg/kg, route oral; scale not given: the % may be the effect or the level left; conditions: in vivo, 72 h
# Method in brief: (§2)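 Healthy 2-month-old female CD1 mice (20–22 g, 5–7 per group) received one dose. Oral doses of 450 or 300 mg/kg were given by intragastric syringe; i.p. doses of 300 or 150 mg/kg by injection. Drugs were suspended in saline:Tween 80 (4:1), and a vehicle-only control was included. Mice were weighed and observed daily for 3 days. Weight change is expressed as percent relative to day zero.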
# Mus musculus [4] = test: Toxicity in CD1 mouse assessed as survival at 150 mg/kg, ip after 3 days; format: organism-based; design: dose 150 mg/kg, route intraperitoneal; conditions: in vivo, 72 h
# Method in brief: (§3)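 Healthy 2-month-old female CD1 mice (20–22 g), groups of 5–7, given one oral dose by intragastric syringe or one i.p. injection. Compound suspended in saline:Tween 80 (4:1) with sonication just before dosing; vehicle-treated controls included. Weighed and observed daily over 3 days for skin, physical aspect, activity and faeces; survival recorded at day 3.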
# Mus musculus [5] = test: Toxicity in CD1 mouse assessed as survival at 300 mg/kg, ip after 3 days; format: organism-based; design: dose 300 mg/kg, route intraperitoneal; conditions: in vivo, 72 h; method in brief: as §3
# Mus musculus [6] = test: Toxicity in CD1 mouse assessed as survival at 450 mg/kg, po after 3 days; format: organism-based; design: dose 450 mg/kg, route oral; conditions: in vivo, 72 h; method in brief: as §3
# Trypanosoma cruzi [7] = test: Growth inhibition of Trypanosoma cruzi Tulahuen 2 epimastigote at 5 uM after 5 days; format: functional; design: Activity: scale not given: the % may be the effect or the level left; conditions: for inhibition of growth at 5 µM: Trypanosoma cruzi, Tulahuen 2, 120 h, read-out: GI
# Mus musculus [8] = test: Toxicity in CD1 mouse assessed as decrease in weight respect to day zero at 150 mg/kg, ip after 3 days; format: organism-based; design: dose 150 mg/kg, route intraperitoneal; scale not given: the % may be the effect or the level left; conditions: in vivo, 72 h; method in brief: as §2
# Mus musculus [9] = test: Toxicity in CD1 mouse lung at 450 mg/kg, po after 3 days by histological study; format: organism-based; design: dose 450 mg/kg, route oral; conditions: in vivo, 72 h; method in brief: as §1
# Mus musculus [10] = test: Toxicity in CD1 mouse kidney at 450 mg/kg, po after 3 days by histological study; format: organism-based; design: dose 450 mg/kg, route oral; conditions: in vivo, 72 h; method in brief: as §1
# Mus musculus [11] = test: Toxicity in CD1 mouse liver at 450 mg/kg, po after 3 days by histological study; format: organism-based; design: dose 450 mg/kg, route oral; conditions: in vivo, 72 h; method in brief: as §1
# Mus musculus [12] = test: Toxicity in CD1 mouse assessed as survival at 300 mg/kg, po after 3 days; format: organism-based; design: dose 300 mg/kg, route oral; conditions: in vivo, 72 h; method in brief: as §3
# Mus musculus [13] = test: Toxicity in CD1 mouse assessed as decrease in weight respect to day zero at 450 mg/kg, po after 3 days; format: organism-based; design: dose 450 mg/kg, route oral; scale not given: the % may be the effect or the level left; conditions: in vivo, 72 h; method in brief: as §2
# Trypanosoma cruzi [14] = test: Antitrypanosomal activity against Trypanosoma cruzi infected in po dosed CD1 mouse assessed as prevention of amastigote nest in heart administered daily for 14 days measured on day 45; format: functional, organism-based
# Method in brief: (§4)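 T. cruzi, a Uruguayan patient isolate, was inoculated intradermally into 2-month-old female CD1 mice (20–22 g). Dosing began on day 15 after parasitaemia was observed. Drugs were suspended in saline:Tween 80 (4:1) and given by intragastric syringe once daily for 14 days, with untreated controls. On day 45 after treatment start, heart and muscle sections were scored by two independent observers for amastigotes and inflammatory infiltrates. Groups had 5–7 mice.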
# Mus musculus [15] = test: Toxicity in CD1 mouse kidney at 300 mg/kg, ip after 3 days by histological study; format: organism-based; design: dose 300 mg/kg, route intraperitoneal; conditions: in vivo, 72 h; method in brief: as §1
# Mus musculus [16] = test: Toxicity in CD1 mouse lung at 300 mg/kg, ip after 3 days by histological study; format: organism-based; design: dose 300 mg/kg, route intraperitoneal; conditions: in vivo, 72 h; method in brief: as §1
# Mus musculus [17] = test: Toxicity in CD1 mouse brain at 450 mg/kg, po after 3 days by histological study; format: organism-based; design: dose 450 mg/kg, route oral; conditions: in vivo, 72 h; method in brief: as §1
# Mus musculus [18] = test: Toxicity in CD1 mouse liver at 300 mg/kg, ip after 3 days by histological study; format: organism-based; design: dose 300 mg/kg, route intraperitoneal; conditions: in vivo, 72 h; method in brief: as §1
# Mus musculus [19] = test: Toxicity in CD1 mouse brain at 300 mg/kg, ip after 3 days by histological study; format: organism-based; design: dose 300 mg/kg, route intraperitoneal; conditions: in vivo, 72 h; method in brief: as §1
# Mus musculus [20] = test: Toxicity in CD1 mouse heart at 450 mg/kg, po after 3 days by histological study; format: organism-based; design: dose 450 mg/kg, route oral; conditions: in vivo, 72 h; method in brief: as §1
# Mus musculus [21] = test: Toxicity in CD1 mouse intestine at 450 mg/kg, po after 3 days by histological study; format: organism-based; design: dose 450 mg/kg, route oral; conditions: in vivo, 72 h; method in brief: as §1
# Trypanosoma cruzi [22] = test: Antitrypanosomal activity against Trypanosoma cruzi infected in po dosed CD1 mouse assessed as prevention of inflammatory infiltrates in heart administered daily for 14 days measured on day 45; format: functional, organism-based; method in brief: as §4
# Mus musculus [23] = test: Toxicity in CD1 mouse assessed as glutamic-oxalacetate transaminase level at 450 mg/kg, po after 3 days; format: organism-based; design: dose 450 mg/kg, route oral; conditions: in vivo, 72 h
# Method in brief: (§5)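 Healthy female CD1 mice (5–7 per group) received a single oral dose of 450 mg/kg or an i.p. dose of 300 mg/kg, with vehicle controls. On day 3 they were sacrificed under ether anaesthesia. Blood was drawn from the subclavian artery and kept at 0 °C in EDTA or heparin. Leukocytes, haemoglobin, haematocrit, GPT and GOT were measured within 24 h and compared with normal ranges.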
# Mus musculus [24] = test: Toxicity in CD1 mouse assessed as increase in weight respect to day zero at 300 mg/kg, ip after 3 days; format: organism-based; design: dose 300 mg/kg, route intraperitoneal; conditions: in vivo, 72 h; method in brief: as §2
# Mus musculus [25] = test: Toxicity in CD1 mouse assessed as leukocyte level at 300 mg/kg, ip after 3 days; format: organism-based; design: dose 300 mg/kg, route intraperitoneal; conditions: in vivo, 72 h; method in brief: as §5
# Mus musculus [26] = test: Toxicity in CD1 mouse assessed as hematocrite level at 450 mg/kg, po after 3 days; format: organism-based; design: dose 450 mg/kg, route oral; conditions: in vivo, 72 h; method in brief: as §5
# Mus musculus [27] = test: Toxicity in CD1 mouse assessed as haemoglobin level at 450 mg/kg, po after 3 days; format: organism-based; design: dose 450 mg/kg, route oral; conditions: in vivo, 72 h; method in brief: as §5
# Mus musculus [28] = test: Toxicity in CD1 mouse assessed as glutamic-oxalacetate transaminase level at 300 mg/kg, ip after 3 days; format: organism-based; design: dose 300 mg/kg, route intraperitoneal; conditions: in vivo, 72 h; method in brief: as §5
# Mus musculus [29] = test: Toxicity in CD1 mouse assessed as hematocrite level at 300 mg/kg, ip after 3 days; format: organism-based; design: dose 300 mg/kg, route intraperitoneal; conditions: in vivo, 72 h; method in brief: as §5
# Mus musculus [30] = test: Toxicity in CD1 mouse assessed as glutamic-pyruvate transaminase level at 450 mg/kg, po after 3 days; format: organism-based; design: dose 450 mg/kg, route oral; conditions: in vivo, 72 h; method in brief: as §5
# Mus musculus [31] = test: Toxicity in CD1 mouse assessed as haemoglobin level at 300 mg/kg, ip after 3 days; format: organism-based; design: dose 300 mg/kg, route intraperitoneal; conditions: in vivo, 72 h; method in brief: as §5
# Mus musculus [32] = test: Toxicity in CD1 mouse assessed as increase in weight respect to day zero at 450 mg/kg, po after 3 days; conditions: in vivo, 72 h
# Mus musculus [33] = test: Toxicity in CD1 mouse assessed as glutamic-pyruvate transaminase level at 300 mg/kg, ip after 3 days; format: organism-based; design: dose 300 mg/kg, route intraperitoneal; conditions: in vivo, 72 h; method in brief: as §5
# Mus musculus [34] = test: Toxicity in CD1 mouse assessed as leukocyte level at 450 mg/kg, po after 3 days; format: organism-based; design: dose 450 mg/kg, route oral; conditions: in vivo, 72 h; method in brief: as §5
SMILES,Activity (Mus musculus [1]),Activity (Mus musculus [2]),Activity (Mus musculus [5]),Activity (Mus musculus [6]),inhibition of growth at 5 µM (Trypanosoma cruzi [7]),Activity (Mus musculus [9]),Activity (Mus musculus [10]),Activity (Mus musculus [11]),Activity (Mus musculus [13]),Activity (Trypanosoma cruzi [14]),Activity (Mus musculus [15]),Activity (Mus musculus [16]),Activity (Mus musculus [17]),Activity (Mus musculus [18]),Activity (Mus musculus [19]),Activity (Mus musculus [20]),Activity (Mus musculus [21]),Activity (Trypanosoma cruzi [22]),Activity (Mus musculus [23]),Activity (Mus musculus [24]),further results
CCCCNC(=O)N/N=C/c1ccc([N+](=O)[O-])o1,Non-toxic,Non-toxic,Toxic,Non-toxic,30%,Non-toxic,Toxic,Toxic,1%,Active,Toxic,Non-toxic,Non-toxic,Toxic,Non-toxic,Non-toxic,Toxic,Active,,,Activity (Mus musculus [3]): 4%; Activity (Mus musculus [4]): Non-toxic; Activity (Mus musculus [8]): 6%; Activity (Mus musculus [12]): Non-toxic
CCCCCCOC(=O)N/N=C/C=C/c1ccc([N+](=O)[O-])o1,Non-toxic,Non-toxic,Non-toxic,Non-toxic,,Non-toxic,Toxic,Toxic,,Active,Non-toxic,Non-toxic,Non-toxic,Toxic,Non-toxic,Non-toxic,Non-toxic,Active,164 IU/L,2%,Activity (Trypanosoma cruzi [7]): 86%; Activity (Mus musculus [25]): 5300 µL⁻¹; Activity (Mus musculus [26]): 42.1%; Activity (Mus musculus [27]): 13.5 g/dL; Activity (Mus musculus [28]): 172 IU/L; Activity (Mus musculus [29]): 22.9%; Activity (Mus musculus [30]): 42 IU/L; Activity (Mus musculus [31]): 12 g/dL; Activity (Mus musculus [32]): 2%; Activity (Mus musculus [33]): 33 IU/L; Activity (Mus musculus [34]): 6600 µL⁻¹
CCCCOC(=O)N/N=C/C=C/c1ccc([N+](=O)[O-])o1,Non-toxic,Non-toxic,Non-toxic,Non-toxic,87%,Non-toxic,Non-toxic,Toxic,2%,,Non-toxic,Non-toxic,Non-toxic,Toxic,Non-toxic,Non-toxic,Non-toxic,,72 IU/L,2%,Activity (Mus musculus [25]): 31800 µL⁻¹; Activity (Mus musculus [27]): 13.5 g/dL; Activity (Mus musculus [28]): 76.5 IU/L; Activity (Mus musculus [29]): 37.2%; Activity (Mus musculus [30]): 22.6 IU/L; Activity (Mus musculus [31]): 11.8 g/dL; Activity (Mus musculus [33]): 17 IU/L; Activity (Mus musculus [34]): 26600 µL⁻¹
